Assay results published in ChEMBL document CHEMBL1131300, “Synthesis and calcium channel-modulating effects of alkyl (or cycloalkyl) 1,4-dihydro-2,6-dimethyl-3-nitro-4-pyridyl-5-pyridinecarboxylate racemates and enantiomers” (J Med Chem, 1998).

Assays:
[1] = species on record: Cavia porcellus; assay: Compound was tested for calcium channel agonistic activity, causing a 50% increase of the maximum contractile response on guinea pig left atrium.; assay type: functional, Cardiac atrium
How it was run: (§1)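 Guinea pig left atrium (GPLA) preparation exposed to increasing test compound concentrations. […] Number of experiments varies per compound. For weak responders, percent increase in contractile force recorded at individual concentrations.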

[2] = species on record: Cavia porcellus; assay: Inhibition of carbachol-induced tonic contractile response in guinea pig ileal longitudinal smooth muscle; assay type: functional
How it was run: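 Guinea pig ileal longitudinal smooth muscle contracted by the muscarinic agonist carbachol (1.6 × 10⁻⁷ M). Slow, Ca²⁺-dependent tonic component measured. […] Reported ± SEM, n = 3.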

[3] = species on record: Cavia porcellus; assay: Calcium channel agonist activity causing a 50% increase in maximum contractile response on guinea pig left atrium; 'c' means Weak agonist; assay type: functional, Cardiac atrium; how it was run: as §1
[4] = species on record: Cavia porcellus; assay: Calcium channel agonist activity causing a 50% increase in maximum contractile response on guinea pig left atrium; No effect; assay type: functional, Cardiac atrium; how it was run: as §1
[5] = Cavia porcellus, Cardiac atrium

SMILES | EC50 [1, 5] | also measured
CO/C(O)=C1\C(C)=NC(C)=C([N+](=O)[O-])C1c1ccncc1 (configuration not stated) | 48.5 µM | –
CC1=NC(C)=C([N+](=O)[O-])C(c2cccnc2)/C1=C(\O)OC(C)(C)C (configuration not stated) | 14.6 µM | –
CC1=NC(C)=C([N+](=O)[O-])C(c2ccccn2)/C1=C(\O)OC1CCCCC1 (single isomer, unassigned; (+)) | – | IC50 [2]: 5270 nM; EC50 [1]: 8.45 µM
CC1=NC(C)=C([N+](=O)[O-])C(c2ccccn2)/C1=C(\O)OC(C)(C)C (configuration not stated) | 1810 µM | IC50 ([2]; Cavia porcellus): 1930 nM
CC1=NC(C)=C([N+](=O)[O-])C(c2ccccn2)/C1=C(\O)OC1CCCCC1 (stereo in doubt; 14a) | – | IC50 [2]: 842 nM; EC50 [1]: 3.7 µM
COCCO/C(O)=C1\C(C)=NC(C)=C([N+](=O)[O-])C1c1ccncc1 (configuration not stated) | 37.7 µM | –
COCCO/C(O)=C1\C(C)=NC(C)=C([N+](=O)[O-])C1c1cccnc1 (configuration not stated) | 49.4 µM | –
CO/C(O)=C1\C(C)=NC(C)=C([N+](=O)[O-])C1c1cccnc1 (configuration not stated) | 70 µM | –
CCO/C(O)=C1\C(C)=NC(C)=C([N+](=O)[O-])C1c1ccccn1 (configuration not stated) | 22.8 µM | IC50 ([2]; Cavia porcellus): 5000 nM
CC1=NC(C)=C([N+](=O)[O-])C(c2ccccn2)/C1=C(\O)OC1CCCC1 (configuration not stated) | 19.8 µM | IC50 ([2]; Cavia porcellus): 450 nM
CC1=NC(C)=C([N+](=O)[O-])C(c2ccccn2)/C1=C(\O)OCC(C)C (configuration not stated) | 9.1 µM | IC50 ([2]; Cavia porcellus): 2610 nM
COCCO/C(O)=C1\C(C)=NC(C)=C([N+](=O)[O-])C1c1ccccn1 (configuration not stated) | 9.7 µM | IC50 ([2]; Cavia porcellus): 94700 nM
CC1=NC(C)=C([N+](=O)[O-])C(c2ccccn2)/C1=C(\O)OC1CCCCC1 (single isomer, unassigned; (-)) | – | IC50 [2]: 74.8 nM; EC50 [3]: Partial agonist
CO/C(O)=C1\C(C)=NC(C)=C([N+](=O)[O-])C1c1ccccn1 (configuration not stated) | – | IC50 ([2]; Cavia porcellus): 212000 nM; EC50 [4]: Not Active

More lines, in order of falling EC50 [1, 5], values ahead:

EC50 [1, 5] | SMILES | also measured
8.84 µM | CCO/C(O)=C1\C(C)=NC(C)=C([N+](=O)[O-])C1c1cccnc1 (configuration not stated) | –
8.51 µM | CC1=NC(C)=C([N+](=O)[O-])C(c2ccncc2)/C1=C(\O)OCC(C)C (configuration not stated) | –
6.46 µM | CCO/C(O)=C1\C(C)=NC(C)=C([N+](=O)[O-])C1c1ccncc1 (configuration not stated) | –
4.94 µM | CC1=NC(C)=C([N+](=O)[O-])C(c2ccncc2)/C1=C(\O)OC1CCCCC1 (configuration not stated) | –
4.25 µM | CC1=NC(C)=C([N+](=O)[O-])C(c2ccncc2)/C1=C(\O)OC1CCCC1 (configuration not stated) | –
3.28 µM | CC1=NC(C)=C([N+](=O)[O-])C(c2cccnc2)/C1=C(\O)OC1CCCC1 (configuration not stated) | –
2.82 µM | CC1=NC(C)=C([N+](=O)[O-])C(c2ccncc2)/C1=C(\O)OC(C)(C)C (configuration not stated) | –
2.76 µM | CC1=NC(C)=C([N+](=O)[O-])C(c2cccnc2)/C1=C(\O)OC1CCCCC1 (configuration not stated) | –
1.74 µM | CC1=NC(C)=C([N+](=O)[O-])C(c2cccnc2)/C1=C(\O)OCC(C)C (configuration not stated) | –
